Experiments:
[1] = system: Human immunodeficiency virus 1; assay: Inhibitory activity against HIV-1 mutant strain 138K; assay type: functional, organism-based
Procedure, shortened: (§1)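 Mutant HIV-1 made by recombining mutant PR-RT sequence into a PR-RT-deleted HXB2 proviral clone. Serial compound concentrations plated, then virus (200 CCID50/well) and MT4 cells (30 000 cells/well; RPMI 1640, 10% FCS) added; 5 days at 37 °C, 5% CO2; viability read by MTT. EC50 = concentration giving 50% infection versus drug-free control; mock-infected cultures run in parallel for toxicity.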

[2] = system: Human immunodeficiency virus 1; assay: Inhibitory activity against HIV-1 double mutants strain 100I and 103N; assay type: functional, organism-based; procedure, shortened: as §1
[3] = system: Human immunodeficiency virus 1; assay: Inhibitory activity against HIV-1 double mutants strain 101E and 103N; assay type: functional, organism-based; procedure, shortened: as §1
[4] = system: Human immunodeficiency virus 1; assay: Inhibitory activity against HIV-1 double mutants strain 103N and 181C; assay type: functional, organism-based; procedure, shortened: as §1
[5] = system: Human immunodeficiency virus 1; assay: Inhibitory activity against HIV-1 double mutants strain 227L and 106A; assay type: functional, organism-based; procedure, shortened: as §1
[6] = system: Human immunodeficiency virus 1; assay: Inhibitory activity against HIV-1 mutant strain 100I; assay type: functional, organism-based; procedure, shortened: as §1
[7] = system: Human immunodeficiency virus 1; assay: Inhibitory activity against HIV-1 mutant strain 101E; assay type: functional, organism-based; procedure, shortened: as §1
[8] = system: Human immunodeficiency virus 1; assay: Inhibitory activity against HIV-1 mutant strain 103N; assay type: functional, organism-based; procedure, shortened: as §1
[9] = system: Human immunodeficiency virus 1; assay: Inhibitory activity against HIV-1 mutant strain 106A; assay type: functional, organism-based; procedure, shortened: as §1
[10] = system: Human immunodeficiency virus 1; assay: Inhibitory activity against HIV-1 mutant strain 179E; assay type: functional, organism-based; procedure, shortened: as §1
[11] = system: Human immunodeficiency virus 1; assay: Inhibitory activity against HIV-1 mutant strain 181C; assay type: functional, organism-based; procedure, shortened: as §1
[12] = system: Human immunodeficiency virus 1; assay: Inhibitory activity against HIV-1 mutant strain 188L; assay type: functional, organism-based; procedure, shortened: as §1
[13] = system: Human immunodeficiency virus 1; assay: Inhibitory activity against HIV-1 mutant strain 190A; assay type: functional, organism-based; procedure, shortened: as §1
[14] = system: Human immunodeficiency virus 1; assay: Inhibitory activity against HIV-1 mutant strain 190S; assay type: functional, organism-based; procedure, shortened: as §1
[15] = system: Human immunodeficiency virus 1; assay: Inhibitory activity against HIV-1 mutant strain 227C; assay type: functional, organism-based; procedure, shortened: as §1
[16] = system: Human immunodeficiency virus 1; assay: Inhibitory activity against wild type HIV-1 LAI cell line; assay type: functional, organism-based; conditions: Human immunodeficiency virus 1, LAI
Procedure, shortened: (§2)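 MT4 human T-lymphoblastoid cells were grown in RPMI 1640 with 10% fetal calf serum and antibiotics at 37 °C and 5% CO2. A compound concentration series was combined with HIV-1 LAI at 200 CCID50/well and 30 000 cells/well. Mock-infected cultures with the same concentrations were run in parallel to measure cytotoxicity. After 5 days, cell viability was read by MTT colorimetry. EC50 is the concentration giving 50% infection versus the drug-free control.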

[17] = system: Human immunodeficiency virus 1; assay: Selectivity index of cytotoxic activity (CC50) to inhibitory activity (IC50) relative to LAI cell line; assay type: functional; procedure, shortened: as §2

Row | SMILES | IC50 [1] | IC50 [2] | IC50 [3] | IC50 [4] | IC50 [5] | IC50 [6] | IC50 [7] | IC50 [8] | IC50 [9] | IC50 [10] | IC50 [11] | IC50 [12] | IC50 [13] | IC50 [14] | IC50 [15] | IC50 [16] | Selectivity index [17]
1 | CCc1c(C)nc(O)c(N(C)C)c1Cc1cccc(/C=C/C#N)c1 | 0.003 µM | 0.03 µM | 0.02 µM | 0.03 µM | 3.16 µM | 0.01 µM | 0.006 µM | 0.002 µM | 0.002 µM | 0.001 µM | 0.01 µM | 0.15 µM | 0.008 µM | 0.04 µM | 0.39 µM | 0.0004 µM | 25100
2 | CCc1c(C)[nH]c(=O)c(N(C)C)c1C(=O)c1cc(C)cc(C)c1 | 0.005 µM | 0.04 µM | 0.01 µM | 0.15 µM | 0.39 µM | 0.006 µM | 0.008 µM | 0.01 µM | 0.006 µM | 0.002 µM | 0.06 µM | 0.15 µM | 0.01 µM | 0.004 µM | 0.63 µM | 0.004 µM | 2510
3 | O=C1Nc2ccc(Cl)cc2[C@@](C#CC2CC2)(C(F)(F)F)O1 [EFAVIRENZ] | 0.002 µM | 10 µM | 0.15 µM | 0.04 µM | 0.02 µM | 0.04 µM | 0.006 µM | 0.04 µM | 0.04 µM | 0.005 µM | 0.002 µM | 0.15 µM | 0.01 µM | 0.25 µM | 0.15 µM | – | –
4 | CCOCn1c(Cc2ccccc2)c(C(C)C)c(=O)[nH]c1=O [EMIVIRINE] | 0.07 µM | 25.1 µM | 7.94 µM | 100 µM | 100 µM | 0.04 µM | 0.12 µM | 0.79 µM | 1.99 µM | 0.03 µM | 1.99 µM | 39.8 µM | 1.58 µM | 7.94 µM | 79.4 µM | 0.008 µM | 1260
5 | CCc1c(C)[nH]c(=O)c(N(C)C)c1Cc1cc(C)cc(C)c1 | – | – | – | 0.79 µM | – | 0.05 µM | 0.01 µM | 0.03 µM | 0.04 µM | – | 0.1 µM | 0.25 µM | 0.06 µM | – | – | 0.008 µM | 12600
6 | CCc1c(C)nc(O)c(N(C)C)c1C(=O)c1cccc(/C=C/C#N)c1 | 0.005 µM | 0.02 µM | 0.01 µM | 0.04 µM | 1 µM | 0.006 µM | 0.008 µM | 0.002 µM | 0.002 µM | 0.001 µM | 0.01 µM | 0.15 µM | 0.006 µM | 0.006 µM | 0.79 µM | 0.001 µM | 10000
7 | CCc1c(C)nc(O)c(N(C)C)c1C(=O)c1cccc(/C(C)=C/C#N)c1 | 0.004 µM | 0.04 µM | 0.02 µM | 0.2 µM | 1.25 µM | 0.01 µM | 0.008 µM | 0.003 µM | 0.003 µM | 0.002 µM | 0.06 µM | 0.39 µM | 0.006 µM | 0.01 µM | 1.25 µM | 0.001 µM | 63100

From ChEMBL document CHEMBL1138799, “4-benzyl- and 4-benzoyl-3-dimethylaminopyridin-2(1H)-ones, a new family of potent anti-HIV agents: optimization and in vitro evaluation against clinically important HIV mutant strains” (J Med Chem, 2004)
